Activity calls are given as the source filed them. No cut-off for these calls is given here.
Experiments:
Mus musculus [1] = species: Mus musculus; experiment: Analgesic activity in mouse by formalin paw licking assay at 0-15 mins; assay type: functional, organism-based
Procedure, shortened: (§1)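 Mice (18-20 g) were dosed 1 h before intraplantar 5% formalin (10 µL), given under light enflurane anesthesia. A blinded observer scored paw licking in two phases: 0-15 min and 15-45 min.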

Mus musculus [2] = species: Mus musculus; experiment: Analgesic activity in Swiss mouse by acetic acid-induced writhing test; assay type: functional, organism-based
Procedure, shortened: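 Male mice (25-30 g) received 0.6% acetic acid intraperitoneally and were caged singly. Writhes were counted over 15 min, starting from the first writhing movement.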

[3] = target: T1, Prostaglandin G/H synthase 2 (Mus musculus) (UniProt Q05769); experiment: Activity at COX2 assessed as inhibition of arachidonic acid-induced PGE2 production in LPS-stimulated J774 cells at 100 uM; assay type: cell-based
T1 sequence (whole entry): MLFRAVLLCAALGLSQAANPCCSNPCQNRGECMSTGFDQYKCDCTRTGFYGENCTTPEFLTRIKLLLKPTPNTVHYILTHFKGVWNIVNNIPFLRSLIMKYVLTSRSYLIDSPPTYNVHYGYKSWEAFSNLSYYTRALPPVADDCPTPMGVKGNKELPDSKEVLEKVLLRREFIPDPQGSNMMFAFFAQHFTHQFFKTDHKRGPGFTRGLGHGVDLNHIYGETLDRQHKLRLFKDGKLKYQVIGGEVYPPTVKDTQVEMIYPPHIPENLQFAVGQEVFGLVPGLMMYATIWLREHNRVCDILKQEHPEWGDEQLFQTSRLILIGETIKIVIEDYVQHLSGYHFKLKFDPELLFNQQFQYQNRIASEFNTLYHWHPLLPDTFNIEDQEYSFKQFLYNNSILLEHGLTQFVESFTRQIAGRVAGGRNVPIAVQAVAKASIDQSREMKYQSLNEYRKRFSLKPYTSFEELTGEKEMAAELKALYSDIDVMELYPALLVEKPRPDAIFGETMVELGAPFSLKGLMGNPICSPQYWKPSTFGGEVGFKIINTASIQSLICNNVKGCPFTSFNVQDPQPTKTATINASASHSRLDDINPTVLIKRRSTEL
Procedure, shortened: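 J774 cells were induced with S. typhosa LPS (10 µg/mL, 24 h) to express COX-2. Medium was replaced with fresh medium holding 15 µM arachidonic acid, with or without compound (0.01-100 µM, ethanol vehicle), for 30 min at 37 °C. Supernatant PGE2 was measured by radioimmunoassay. Triplicate wells; % inhibition vs control, mean of three experiments.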

Rattus norvegicus = experiment: Gastric damage in rat at 100 mg/kg, po by GI damage assay; assay type: functional
Procedure, shortened: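 Rats (120-140 g) were fasted 18 h with water allowed, then dosed orally at 100 mg/kg; a vehicle group was included, six rats per group. After 5 h, stomachs were excised under pentobarbital. A blinded observer summed lesion lengths in mm per stomach. Analysis: Kruskal-Wallis with Dunn's post-test.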

Mus musculus [4] = species: Mus musculus; experiment: Analgesic activity in mouse by formalin paw licking assay at 15-45 mins; assay type: functional, organism-based; procedure, shortened: as §1
[5] = target: T2, Prostaglandin G/H synthase 1 (Mus musculus) (UniProt P22437); experiment: Activity at COX1 assessed as inhibition of arachidonic acid-induced PGE2 production in J774 cells; assay type: cell-based
T2 sequence (whole entry): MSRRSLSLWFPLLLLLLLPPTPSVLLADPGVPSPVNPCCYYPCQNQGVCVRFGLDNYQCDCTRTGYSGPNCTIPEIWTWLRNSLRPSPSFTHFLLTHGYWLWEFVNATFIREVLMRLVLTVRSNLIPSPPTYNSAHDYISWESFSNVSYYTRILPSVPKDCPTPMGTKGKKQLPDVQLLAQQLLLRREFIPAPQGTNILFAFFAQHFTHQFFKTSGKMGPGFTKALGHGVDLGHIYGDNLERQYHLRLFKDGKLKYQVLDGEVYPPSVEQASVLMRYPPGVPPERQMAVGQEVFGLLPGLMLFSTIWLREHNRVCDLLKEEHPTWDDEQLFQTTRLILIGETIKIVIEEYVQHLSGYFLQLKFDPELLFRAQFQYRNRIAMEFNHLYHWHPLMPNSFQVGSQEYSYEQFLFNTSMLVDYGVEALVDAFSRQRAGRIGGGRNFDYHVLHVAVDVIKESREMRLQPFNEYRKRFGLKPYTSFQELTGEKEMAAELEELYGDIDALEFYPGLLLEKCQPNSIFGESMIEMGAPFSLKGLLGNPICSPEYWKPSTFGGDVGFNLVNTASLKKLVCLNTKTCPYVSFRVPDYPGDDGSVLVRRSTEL
Procedure, shortened: (§2)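 Murine J774 macrophages were grown in DMEM with 10% FBS, adhered for 2 h at 37 °C, then switched to serum-free medium. Cells were pretreated with compound (0.01-100 µM, ethanol vehicle) for 15 min, then given 15 µM arachidonic acid for 30 min at 37 °C. Supernatant PGE2 was measured by radioimmunoassay. Triplicate wells; % inhibition vs control, mean of three experiments.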

[6] = target: T2, Prostaglandin G/H synthase 1 (Mus musculus); experiment: Activity at COX1 assessed as inhibition of arachidonic acid-induced PGE2 production in J774 cells at 10 uM; assay type: cell-based; procedure, shortened: as §2
Mus musculus [7] = experiment: Antiinflammatory activity in carrageenan-induced mouse paw edema; assay type: functional, organism-based
Procedure, shortened: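 Mice (18-20 g), lightly anesthetized with enflurane, were dosed 1 h before subplantar 1% carrageenan in the left footpad. Paw volume was read by hydroplethysmometer before injection and at 2, 4, 6, 24, 48 and 72 h. Edema was taken as the increase over basal volume.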

[8] = target: T2, Prostaglandin G/H synthase 1 (Mus musculus); experiment: Activity at COX1 assessed as inhibition of arachidonic acid-induced PGE2 production in J774 cells at 100 uM; assay type: cell-based; procedure, shortened: as §2
[9] = target: T2, Prostaglandin G/H synthase 1 (Mus musculus); experiment: Activity at COX1 assessed as inhibition of arachidonic acid-induced PGE2 production in J774 cells at 0.01 uM; assay type: cell-based; procedure, shortened: as §2
[10] = target: T2, Prostaglandin G/H synthase 1 (Mus musculus); experiment: Activity at COX1 assessed as inhibition of arachidonic acid-induced PGE2 production in J774 cells at 0.1 uM; assay type: cell-based; procedure, shortened: as §2
[11] = target: T2, Prostaglandin G/H synthase 1 (Mus musculus); experiment: Activity at COX1 assessed as inhibition of arachidonic acid-induced PGE2 production in J774 cells at 1 uM; assay type: cell-based; procedure, shortened: as §2

Compound | Activity (Mus musculus [1]) | Activity (Mus musculus [2]) | inhibition [3] [%] | Activity (Rattus norvegicus) | Activity (Mus musculus [4]) | Activity [5] | inhibition [6] [%] | Activity (Mus musculus [7]) | inhibition [8] [%] | Activity [9] | Activity [10] | Activity [11] | Activity [6] | Activity [8]
CCOC(=O)Cc1c(C)n(C2CCN(C)CC2)c2ccc(OC)cc12 | inactive | Dose-dependent effect | 24 | 0.6 mm | Active | Dose-dependent effect | 37 | Active | 58 |  |  |  |  | 
CCOC(=O)Cc1c(C)n(C2CCN(C)CC2)c2ccc(OC(C)=O)cc12 |  |  |  |  |  |  |  |  |  | inactive | inactive | inactive | inactive | inactive
Cc1c(CC(=O)O)c2cc(O)ccc2n1C1CCN(C)CC1 |  |  |  |  |  |  |  |  |  | inactive | inactive | inactive | inactive | inactive
COc1ccc2c(c1)c(CC(=O)O)c(C)n2C1CCN(C)CC1 | inactive | Dose-dependent effect |  | inactive | Active | Dose-dependent effect | 57 | Active | 64 |  |  |  |  | 
COc1ccc2c(c1)c(CC(=O)O)c(C)n2C(=O)c1ccc(Cl)cc1 [INDOMETHACIN] |  |  |  | 50 mm |  | Dose-dependent effect | 75 | Active | 88 |  |  |  |  | 

Source: ChEMBL document CHEMBL1138850, “Synthesis of 2-methyl-3-indolylacetic derivatives as anti-inflammatory agents that inhibit preferentially cyclooxygenase 1 without gastric damage” (2006)
